Test results: ChEMBL document CHEMBL1124795, “Synthesis and cytotoxicity of deoxyadenosine analogues: isomer distribution in the sodium salt glycosylation of 2,6-disubstituted purines” (J Med Chem, 1990)
Calls of active or inactive are those of the source. No cut-off for these calls is given here.

Experiments:
NALL-1 [1] = assay: (§1) In vitro toxicity which caused 50% decrease in [14C]- leucine incorporation by the NALL-1 cells in culture.; assay type: functional; settings: Homo sapiens, read-out: ID50 (the source's name)
Procedure, shortened: (§2)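 Cells seeded at 10⁴ per well and exposed to compounds for 3 days in RPMI 1640 with 10% fetal calf serum, glutamine and antibiotics, at 37 °C under 5% CO₂. [¹⁴C]-L-leucine (0.5 μCi/mL) was present for the final 24 h. Protein was precipitated with 0.2 N perchloric acid, collected on glass-fibre filters and scintillation-counted. ID50 (μM, 50% drop in incorporation) was read from triplicate dose-response curves.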

HL-60 [2] = assay: In vitro toxicity which caused 50% decrease in [14C]- leucine incorporation by the HL-60 cells in culture.; assay type: functional; settings: Homo sapiens, read-out: ID50 (the source's name); procedure, shortened: as §2
PHA-Ly [3] = assay: In vitro toxicity which caused 50% decrease in [14C]- leucine incorporation by the PHA-LY cells in culture.; assay type: functional; settings: Homo sapiens, read-out: ID50 (the source's name); procedure, shortened: as §2
K562 [4] = assay: In vitro toxicity which caused 50% decrease in [14C]- leucine incorporation by the K-562 cells in culture.; assay type: functional; settings: Homo sapiens, read-out: ID50 (the source's name); procedure, shortened: as §2
Raji [5] = assay: (§3) In vitro toxicity which caused 50% decrease in [14C]- leucine incorporation by the Raji cells in culture.; assay type: functional; settings: Homo sapiens, read-out: ID50 (the source's name); procedure, shortened: as §2
U-937 [6] = assay: (§4) In vitro toxicity which caused 50% decrease in [14C]- leucine incorporation by the U-937 cells in culture.; assay type: functional; settings: Homo sapiens, read-out: ID50 (the source's name); procedure, shortened: as §2
B-95-8 cell line [7] = assay: In vitro toxicity which caused 50% decrease in [14C]- leucine incorporation by the B-95-8 cells in culture.; assay type: functional, Callitrichidae; settings: Saguinus oedipus, read-out: ID50 (the source's name); procedure, shortened: as §2
MOLT-4 [8] = assay: (§5) In vitro toxicity which caused 50% decrease in [14C]- leucine incorporation by the MOLT-4 cells in culture.; assay type: functional; settings: Homo sapiens, read-out: ID50 (the source's name); procedure, shortened: as §2
K562 [9] = assay: In vitro toxicity which caused 50% decrease in [14C]- leucine incorporation by the K-562 cells in culture at 40 uM; IN-Inactive; assay type: functional, cell-based; settings: Homo sapiens; procedure, shortened: as §2
Raji [10] = assay: In vitro toxicity which caused 50% decrease in [14C]- leucine incorporation by the Raji cells in culture at 40 uM; IN-Inactive; assay type: functional, cell-based; settings: Homo sapiens; procedure, shortened: as §2
MOLT-4 [11] = assay: In vitro toxicity which caused 50% decrease in [14C]- leucine incorporation by the MOLT-4 cells in culture at 40 uM; IN-Inactive; assay type: functional, cell-based; settings: Homo sapiens; procedure, shortened: as §2
B-95-8 cell line [12] = assay: In vitro toxicity which caused 50% decrease in [14C]- leucine incorporation by the B-95-8 cells in culture at 40 uM; IN-Inactive; assay type: functional, cell-based; procedure, shortened: as §2
HL-60 [13] = assay: In vitro toxicity which caused 50% decrease in [14C]- leucine incorporation by the HL-60 cells in culture at 40 uM; IN-Inactive; assay type: functional, cell-based; settings: Homo sapiens; procedure, shortened: as §2
NALL-1 [14] = assay: In vitro toxicity which caused 50% decrease in [14C]- leucine incorporation by the NALL-1 cells in culture at 40 uM; IN-Inactive; assay type: functional, cell-based; settings: Homo sapiens; procedure, shortened: as §2
PHA-Ly [15] = assay: In vitro toxicity which caused 50% decrease in [14C]- leucine incorporation by the PHA-LY cells in culture at 40 uM; IN-Inactive; assay type: functional, cell-based; settings: Homo sapiens; procedure, shortened: as §2
U-937 [16] = assay: In vitro toxicity which caused 50% decrease in [14C]- leucine incorporation by the U-937 cells in culture at 40 uM; IN-Inactive; assay type: functional, cell-based; settings: Homo sapiens; procedure, shortened: as §2
MOLT-4 [17] = assay: as §5; assay type: cell-based; settings: human, read-out: ID50 (the source's name); procedure, shortened: as §2
NALL-1 [18] = assay: as §1; assay type: cell-based; settings: human, read-out: ID50 (the source's name); procedure, shortened: as §2
Raji [19] = assay: as §3; assay type: cell-based; settings: human, read-out: ID50 (the source's name); procedure, shortened: as §2
U-937 [20] = assay: as §4; assay type: cell-based; settings: human, read-out: ID50 (the source's name); procedure, shortened: as §2

| Structure (SMILES) | IC50 (NALL-1 [1]) [µM] | IC50 (HL-60 [2]) [µM] | IC50 (PHA-Ly [3]) [µM] | IC50 (K562 [4]) [µM] | IC50 (Raji [5]) [µM] | IC50 (U-937 [6]) [µM] | IC50 (B-95-8 cell line [7]) [µM] | IC50 (MOLT-4 [8]) [µM] | ID50 (K562 [9]) | ID50 (Raji [10]) | ID50 (MOLT-4 [11]) | ID50 (B-95-8 cell line [12]) | ID50 (HL-60 [13]) | ID50 (NALL-1 [14]) | ID50 (PHA-Ly [15]) | ID50 (U-937 [16]) | CC50 (MOLT-4 [17]) [µM] | CC50 (NALL-1 [18]) [µM] | CC50 (Raji [19]) [µM] | CC50 (U-937 [20]) [µM] |
| --- | --- | --- | --- | --- | --- | --- | --- | --- | --- | --- | --- | --- | --- | --- | --- | --- | --- | --- | --- | --- |
| CNc1nc(SC)nc2c1ncn2[C@@H]1C[C@@H](O)[C@H](CO)O1 | 186 | > 300 | 81 | > 300 | > 300 | > 300 | > 300 | > 300 |  |  |  |  |  |  |  |  |  |  |  |  |
| CN(C)c1nc(N)c2ncn([C@@H]3C[C@@H](O)[C@H](CO)O3)c2n1 | > 300 | > 300 | > 300 | > 300 | 125 | > 300 | 182 | > 300 |  |  |  |  |  |  |  |  |  |  |  |  |
| CN(C)c1nc(N(C)C)c2ncn([C@@H]3C[C@@H](O)[C@H](CO)O3)c2n1 |  |  |  |  |  |  |  |  | inactive | inactive | inactive | inactive | inactive | inactive | inactive | inactive |  |  |  |  |
| Nc1nc(Br)nc2c1ncn2[C@@H]1C[C@@H](O)[C@H](CO)O1 |  | 41 | 1.6 | 83 |  |  | 6 |  |  |  |  |  |  |  |  |  | 3.2 | 12 | 0.7 | 0.8 |
| CSc1nc(SC)c2ncn([C@@H]3C[C@@H](O)[C@H](CO)O3)c2n1 | 173 | > 300 | 167 | > 300 | 170 | > 300 | 225 | 141 |  |  |  |  |  |  |  |  |  |  |  |  |
| CN(C)c1nc(Br)nc2c1ncn2[C@@H]1C[C@@H](O)[C@H](CO)O1 | 290 | > 300 | 88 | > 300 | > 300 | 164 | > 300 | > 300 |  |  |  |  |  |  |  |  |  |  |  |  |
| CSc1nc(N)c2ncn([C@@H]3C[C@@H](O)[C@H](CO)O3)c2n1 | 96 | > 300 | 82 | > 300 | 107 | > 300 | > 300 | > 300 |  |  |  |  |  |  |  |  |  |  |  |  |
| CSc1nc(N(C)C)c2ncn([C@@H]3C[C@@H](O)[C@H](CO)O3)c2n1 | 188 | > 300 | 260 | > 300 | 233 | 126 | 116 | 172 |  |  |  |  |  |  |  |  |  |  |  |  |
| CNc1nc(Br)nc2c1ncn2[C@@H]1C[C@@H](O)[C@H](CO)O1 | 230 | 143 | 30 | 110 | 80 | 140 | 253 | 177 |  |  |  |  |  |  |  |  |  |  |  |  |
